The entries come from a sample that favours hits as a whole.
Insulin prom act: TRM-6 insulin promoter activation. TRM-6 cells, insulin promoter eGFP reporter, imaging; plate-scaled: unstimulated 0, stimulated control 100. actives 0.81% (n = 130,000). activation, % at 2 µM;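 active = activation at 2 µM above a set limit, confirmed on inspection of the cell images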;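 note: share of cells whose green reporter signal exceeds an intensity cutoff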
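material = TRM-6 human fetal islet cells, insulin promoter–eGFP reporter | input = 1,000 TRM-6 cells seeded per well | benchmarks = stimulated versus unstimulated wells as plate controls | measured by = automated fluorescence imaging of paraformaldehyde-fixed, Hoechst-counterstained cells, green channel | schedule = compound exposure 48 h, 37 °C | reagent = tamoxifen at 0.75 µM added at seeding for reporter induction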
A number is an active result; . = inactive; [ ] = remark or other dose.

SMILES | Insulin prom act
O=C(NC12CC3CC(CC(C3)C1)C2)c1ccc(-c2ccccc2Cl)o1 | 219
Cc1onc(-c2ccccc2)c1C(=O)N1CCN(C)CC1 | 100
CCn1c(SCc2ccccc2)nnc1-c1cccnc1 | .
COCCN1CCN(c2cc(-c3ccccc3)nc3cc(-c4cccc(F)c4)nn23)CC1 | .
COc1cc2c(cc1OC)C(CC#N)=NC(C)(C)C2 | .
O=C(CNC(=O)c1ccccc1)NC1(C(=O)NC2CCCCC2)CCCCC1 | .
CC(C)Oc1ccc(C(=O)Nc2ccc(Cl)c(S(=O)(=O)Nc3ccc(Cl)cc3)c2)cc1 | .
Fc1cccc(-c2cc3nc4c(c(N5CCC6(CC5)OCCO6)n3n2)CCCC4)c1 | .
CCOCCCNC(=O)CN(Cc1ccc(Cl)cc1)S(C)(=O)=O | .
C=CCNc1oc(-c2cccs2)nc1C#N | .
O=C(NN1CCOCC1)C12CC3CC(CC(C3)C1)C2 | .
COc1ccc(S(=O)(=O)c2nnn(-c3ccccc3Cl)c2N)cc1 | .
O=C(CN1C(=O)NC2(CCCCCC2)C1=O)N1CCN(S(=O)(=O)c2ccc(Cl)cc2)CC1 | .
CC(=O)c1sc(Nc2nc(C)cc(C)n2)nc1C | .
CC(C(=O)NCc1ccco1)n1cc([N+](=O)[O-])cn1 (configuration not stated) | .
COc1cc(/C=N/NC(=O)c2ccncc2)ccc1OCc1cnc(Cl)s1 | 240
COc1cccc(NC(=S)N(CCc2c(C)[nH]c3ccc(C)cc23)Cc2cccs2)c1 | .
Cc1cccc(NC(=O)CSc2nc3ccccc3o2)c1 | .
O=S(=O)(c1ccccc1)N1CCN=C1SCc1ccccc1 | .
COc1cccc(CC(Cc2nc3ccccc3[nH]2)c2nc3ccccc3[nH]2)c1 (configuration not stated) | .
O=[N+]([O-])c1ccc(-c2nnc(CSc3nc(-c4ccccc4)nc4ccc(F)cc34)o2)cc1 | .
O=C(Nc1cc2c(cc1Cl)OCCCO2)c1ccc(F)cc1 | .
Cc1sc2c(c1C)c(=O)n(-c1cccc(C(F)(F)F)c1)c(=O)n2CC(=O)NCc1ccco1 | .
COc1cc(C(=O)Nc2c(C)cc(C)cc2C)c([N+](=O)[O-])cc1OC | .
CCOC(=O)c1c(NC(=S)Nc2ccccc2)sc2c1CCN(CCc1ccccc1)C2 | 233
SMILES | Insulin prom act
CCOC(=O)C1=C(C)NC(=S)NC1c1ccsc1 (configuration not stated) | .
COc1ccc(/C=N/NC(N)=S)cc1OC(=O)c1ccccc1 | .
O=C(Nc1nc2c(s1)CCc1ccccc1-2)c1ccco1 | .
Cc1c(C)n(C(=O)CSc2nc3ccccc3[nH]2)c2ccccc12 | .
FC(F)(F)c1nc(-c2cccs2)ncc1-c1nnnn1-c1ccc(Cl)cc1 | .
O=[N+]([O-])c1ccc(-n2cccc2/C=N/Nc2nc(N3CCCCC3)nc(N3CCCCC3)n2)cc1 | .
Cc1ccc(-n2nnnc2SCC(=O)N2CCCCC2)cc1 | .
C/C(CCc1ccc2c(c1)OCO2)=N\N=C1\NC(=O)CC(C(=O)Nc2ccc(Cl)cc2)S1 (configuration not stated) | .
CCCc1cc(-n2cnc3ccccc32)n2c(nc3ccccc32)c1C#N | 76
Cc1cccc(NC(=S)N(Cc2cccs2)Cc2cc3cc(C)ccc3[nH]c2=O)c1 | .
O=c1cc(-c2ccccc2)nc(N2CCN(Cc3ccc4c(c3)OCO4)CC2)[nH]1 | 730
O=C(CN1CCCc2ccccc21)NCc1ccccc1Cl | .
O=c1oc2cc(Oc3ccc(C(F)(F)F)cc3[N+](=O)[O-])ccc2c2c1CCCC2 | .
CSCCC(NC(=O)c1ccc(C(C)(C)C)cc1)C(=O)O (configuration not stated) | .
